This is an account of results in ChEMBL document CHEMBL2331189, “Synthesis of tacrine-lophine hybrids via one-pot four component reaction and biological evaluation as acetyl- and butyrylcholinesterase inhibitors” (Eur J Med Chem, 2013).

One assay concerns the target Cholinesterase (Homo sapiens, UniProt P06276). In words: Inhibition of BuChE in human plasma using butyrylthiocholine iodide as substrate by Ellman's colorimetric method. The following applies: for pIC50: read-out: IC50. Put shortly: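 The BuChE source is plasma from 5 healthy human volunteers (24–60 years, both sexes), centrifuged at 1000× g for 15 min at room temperature and stored at −20 °C. In 20 mM phosphate buffer pH 7.4, plasma was incubated 150 s with 0.8 mM butyrylthiocholine iodide and DTNB. Absorbance of the yellow anion was read at 415 nm. Protein was determined by Peterson-modified Lowry against BSA.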

The target in another assay is T1, Acetylcholinesterase (Rattus norvegicus, UniProt P37136).
T1 sequence (P37136 whole entry): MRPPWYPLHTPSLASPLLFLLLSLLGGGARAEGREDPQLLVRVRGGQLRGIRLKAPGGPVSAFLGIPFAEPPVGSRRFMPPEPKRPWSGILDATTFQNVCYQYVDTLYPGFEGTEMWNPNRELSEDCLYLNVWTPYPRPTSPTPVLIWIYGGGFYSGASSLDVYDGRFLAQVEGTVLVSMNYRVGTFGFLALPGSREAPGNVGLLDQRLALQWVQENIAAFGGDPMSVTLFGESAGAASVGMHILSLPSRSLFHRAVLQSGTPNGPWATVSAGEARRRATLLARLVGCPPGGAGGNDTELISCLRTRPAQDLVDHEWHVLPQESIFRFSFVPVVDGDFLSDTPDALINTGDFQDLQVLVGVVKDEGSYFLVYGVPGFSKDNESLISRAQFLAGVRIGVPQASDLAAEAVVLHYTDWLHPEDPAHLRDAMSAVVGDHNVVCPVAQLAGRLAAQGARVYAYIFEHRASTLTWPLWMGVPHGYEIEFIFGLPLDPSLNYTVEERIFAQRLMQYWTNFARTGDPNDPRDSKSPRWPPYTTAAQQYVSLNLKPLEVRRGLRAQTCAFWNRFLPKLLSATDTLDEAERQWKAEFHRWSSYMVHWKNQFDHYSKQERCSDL
In words: Inhibition of AChE in Wistar rat brain cortex using acetylthiocholine iodide as substrate by Ellman's colorimetric method. The following applies: for pIC50: read-out: IC50. The method, boiled down: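 Enzyme source is the cortex of adult male Wistar rats (2–3 months), dissected on ice and homogenized in cold 10 mM Tris-HCl pH 7.2 with 160 mM sucrose. The 10,000× g supernatant (10 min, 4 °C) was stored at −20 °C. The sample in 20 mM phosphate pH 7.4 was incubated 150 s with 0.8 mM acetylthiocholine iodide plus DTNB.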

Assay [1] can be described thus: Ratio of IC50 for BuChE in human plasma to IC50 for AChE in Wistar rat brain cortex. Format: cell-free.

Each structure is given as a SMILES string. pIC50: −log10 of the molar value.

Sequence of Cholinesterase (P06276 whole entry): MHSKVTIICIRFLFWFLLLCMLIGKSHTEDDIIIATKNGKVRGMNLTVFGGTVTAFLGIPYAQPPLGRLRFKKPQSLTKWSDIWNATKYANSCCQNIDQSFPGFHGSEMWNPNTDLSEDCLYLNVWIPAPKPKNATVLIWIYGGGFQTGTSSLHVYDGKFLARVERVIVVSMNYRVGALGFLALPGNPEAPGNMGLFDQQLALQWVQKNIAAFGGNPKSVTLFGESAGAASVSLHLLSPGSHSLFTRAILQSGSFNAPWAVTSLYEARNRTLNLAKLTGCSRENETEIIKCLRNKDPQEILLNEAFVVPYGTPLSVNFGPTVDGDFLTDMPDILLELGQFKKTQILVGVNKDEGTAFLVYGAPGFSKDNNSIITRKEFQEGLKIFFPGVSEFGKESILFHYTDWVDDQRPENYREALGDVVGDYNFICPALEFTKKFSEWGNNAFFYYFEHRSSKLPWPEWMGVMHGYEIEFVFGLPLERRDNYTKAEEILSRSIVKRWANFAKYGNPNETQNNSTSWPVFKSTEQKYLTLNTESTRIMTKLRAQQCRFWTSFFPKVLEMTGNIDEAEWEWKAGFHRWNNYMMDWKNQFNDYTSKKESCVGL

As for `Clc1cccc(-c2nc(-c3ccccc3)c(-c3ccccc3)n2CCCCCCCCNc2c3c(nc4ccccc24)CCCC3)c1`, the IC50 result against Cholinesterase and on Acetylcholinesterase was “Not Active” each time.

Regarding `c1ccc(-c2nc(-c3ccccc3)n(CCCCCCNc3c4c(nc5ccccc35)CCCC4)c2-c2ccccc2)cc1`, the pIC50 at Cholinesterase was 7.24. Also, the IC50 entry on Acetylcholinesterase was “Not Active”.

In the case of `O=[N+]([O-])c1ccc(-c2nc(-c3ccccc3)c(-c3ccccc3)n2CCCCCCCCNc2c3c(nc4ccccc24)CCCC3)cc1`, the pIC50 at Cholinesterase was 6.92. In addition, on Acetylcholinesterase, the IC50 result was “Not Active”.

Take `c1ccc(-c2nc(-c3ccccc3)n(CCCCCCn3c(-c4ccccc4)nc(-c4ccccc4)c3-c3ccccc3)c2-c2ccccc2)cc1`: the IC50 result against Cholinesterase and on Acetylcholinesterase was “Not Active” each time.

Regarding `c1ccc2c(NCCCCCCCNc3c4c(nc5ccccc35)CCCC4)c3c(nc2c1)CCCC3`, on Cholinesterase, the pIC50 was 8.04.

With `c1ccc(-c2nc(-c3ccccc3)n(CCCCCCCCNc3c4c(nc5ccccc35)CCCC4)c2-c2ccccc2)cc1`, the IC50 entry at Cholinesterase and at Acetylcholinesterase was “Not Active” in each case.

Consider `Clc1ccc(-c2nc(-c3ccccc3)c(-c3ccccc3)n2CCCCCCCNc2c3c(nc4ccccc24)CCCC3)cc1`, for which the pIC50 is 7.43 at Cholinesterase and 7.22 on Acetylcholinesterase. Further, the Ratio IC50 in assay [1] worked out at 0.6.

`COc1ccc(-c2nc(-c3ccccc3)c(-c3ccccc3)n2CCCCCCNc2c3c(nc4ccccc24)CCCC3)cc1`: the pIC50 at Cholinesterase was 7.44. The IC50 entry on Acetylcholinesterase is “Not Active”.

As for `N#Cc1ccc(-c2nc(-c3ccccc3)c(-c3ccccc3)n2CCCCCCCCNc2c3c(nc4ccccc24)CCCC3)cc1`, at Cholinesterase, the pIC50 was 7.52. Besides, on Acetylcholinesterase, the IC50 entry is “Not Active”.

Take `c1ccc(-c2nc(-c3ccccc3)n(CCCCCCCn3c(-c4ccccc4)nc(-c4ccccc4)c3-c3ccccc3)c2-c2ccccc2)cc1`: the IC50 result against Cholinesterase and at Acetylcholinesterase was “Not Active” throughout.

On to `O=[N+]([O-])c1ccc(-c2nc(-c3ccccc3)c(-c3ccccc3)n2CCCCCCNc2c3c(nc4ccccc24)CCCC3)cc1`, for which the pIC50 on Cholinesterase is 7.91. Besides, on Acetylcholinesterase, the IC50 result was “Not Active”.

On to `Clc1cccc(-c2nc(-c3ccccc3)c(-c3ccccc3)n2CCCCCCNc2c3c(nc4ccccc24)CCCC3)c1`, for which the pIC50 at Cholinesterase is 7.46. Moreover, the IC50 entry at Acetylcholinesterase is given as “Not Active”.

With `c1ccc(-c2nc(-c3ccccc3)n(CCCCCCCCn3c(-c4ccccc4)nc(-c4ccccc4)c3-c3ccccc3)c2-c2ccccc2)cc1`, the IC50 result on Cholinesterase was “Not Active”. Besides, at Acetylcholinesterase, the pIC50 was 7.37.

Turning to `c1ccc(-c2nc(-c3ccccc3)n(CCCCCCCCCn3c(-c4ccccc4)nc(-c4ccccc4)c3-c3ccccc3)c2-c2ccccc2)cc1`, the IC50 entry against Cholinesterase and on Acetylcholinesterase was “Not Active” throughout.

Consider `Clc1cccc(-c2nc(-c3ccccc3)c(-c3ccccc3)n2CCCCCCCNc2c3c(nc4ccccc24)CCCC3)c1`, for which the IC50 result at Cholinesterase and at Acetylcholinesterase was “Not Active” in each case.

Turning to `O=[N+]([O-])c1ccc(-c2nc(-c3ccccc3)c(-c3ccccc3)n2CCCCCCCNc2c3c(nc4ccccc24)CCCC3)cc1`, the values for the pIC50 at Cholinesterase and at Acetylcholinesterase were 7.11 and 7.14, respectively. For the same compound, the Ratio IC50 in assay [1] came to 1.

In the case of `c1ccc(-c2nc(-c3ccccc3)n(CCCCCCCNc3c4c(nc5ccccc35)CCCC4)c2-c2ccccc2)cc1`, the negative-log IC50 (pIC50) is 7.03 at Cholinesterase and 7.09 at Acetylcholinesterase. The Ratio IC50 in assay [1] was 1.1.

For `N#Cc1ccc(-c2nc(-c3ccccc3)c(-c3ccccc3)n2CCCCCCCNc2c3c(nc4ccccc24)CCCC3)cc1`, at Cholinesterase, the pIC50 is 8.15. Moreover, the IC50 result against Acetylcholinesterase is “Not Active”.

As for `N#Cc1ccc(-c2nc(-c3ccccc3)c(-c3ccccc3)n2CCCCCCNc2c3c(nc4ccccc24)CCCC3)cc1`, the pIC50 on Cholinesterase is 7.53. In addition, the IC50 result on Acetylcholinesterase is given as “Not Active”.

Consider `Fc1ccc(-c2nc(-c3ccccc3)c(-c3ccccc3)n2CCCCCCCCNc2c3c(nc4ccccc24)CCCC3)cc1`, for which the pIC50 was 7.24 on Cholinesterase and 7.59 at Acetylcholinesterase. The Ratio IC50 in assay [1] worked out at 2.2.

For the compound `COc1ccc(-c2nc(-c3ccccc3)c(-c3ccccc3)n2CCCCCCCNc2c3c(nc4ccccc24)CCCC3)cc1`, the pIC50 was 7.21 on Cholinesterase and 7.16 on Acetylcholinesterase. The Ratio IC50 in assay [1] was determined as 0.9.

Take `Clc1ccc(-c2nc(-c3ccccc3)c(-c3ccccc3)n2CCCCCCCCNc2c3c(nc4ccccc24)CCCC3)cc1`: the pIC50 is 6.96 at Cholinesterase and 8.23 at Acetylcholinesterase. Moreover, the Ratio IC50 in assay [1] was determined as 18.5.

Take `COc1ccc(-c2nc(-c3ccccc3)c(-c3ccccc3)n2CCCCCCCCNc2c3c(nc4ccccc24)CCCC3)cc1`: the pIC50 on Cholinesterase was 7.08; at Acetylcholinesterase, 6.90. The Ratio IC50 in assay [1] came to 0.6.

Regarding `Fc1ccc(-c2nc(-c3ccccc3)c(-c3ccccc3)n2CCCCCCCNc2c3c(nc4ccccc24)CCCC3)cc1`, the pIC50 is 7.17 at Cholinesterase and 7.41 on Acetylcholinesterase. In addition, in assay [1], the Ratio IC50 worked out at 1.7.

`Clc1ccc(-c2nc(-c3ccccc3)c(-c3ccccc3)n2CCCCCCCCCCNc2c3c(nc4ccccc24)CCCC3)cc1`: the IC50 result against Cholinesterase and against Acetylcholinesterase was “Not Active” throughout.

Regarding `Clc1ccc(-c2nc(-c3ccccc3)c(-c3ccccc3)n2CCCCCCCCCNc2c3c(nc4ccccc24)CCCC3)cc1`, the IC50 entry at Cholinesterase and on Acetylcholinesterase was “Not Active” in each case.

On to `Clc1ccc(-c2nc(-c3ccccc3)c(-c3ccccc3)n2CCCCCCNc2c3c(nc4ccccc24)CCCC3)cc1`, for which, at Cholinesterase, the pIC50 was 7.53. Further, the IC50 result on Acetylcholinesterase is “Not Active”.

On to `Fc1ccc(-c2nc(-c3ccccc3)c(-c3ccccc3)n2CCCCCCNc2c3c(nc4ccccc24)CCCC3)cc1`, for which, on Cholinesterase, the pIC50 is 7.26. Also, at Acetylcholinesterase, the IC50 entry was “Not Active”.

As to `c1ccc(-c2nc(-c3ccccc3)n(CCCCCCCCCCn3c(-c4ccccc4)nc(-c4ccccc4)c3-c3ccccc3)c2-c2ccccc2)cc1`, the IC50 result at Cholinesterase and against Acetylcholinesterase was “Not Active” each time.
